Reference: ChEMBL document CHEMBL1146838, “4-Hydroxy-3-methyl-6-phenylbenzofuran-2-carboxylic acid ethyl ester derivatives as potent anti-tumor agents” (Bioorg Med Chem Lett, 2004)
≈ marks a conversion by molar mass, not a printed value.

Tested on: WI-38 VA13
Assay: Cytotoxicity against VA13 cell line; Expressed as effective concentration
Assay type: functional, cell-based
Conditions: Homo sapiens
Method in brief: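 Human tumorigenic VA13 cells grown in MEM-E with penicillin/streptomycin and 10% fetal calf serum, seeded at 1.5–3.0×10³ cells/well, cultured 2–3 days. Compounds in DMSO (final <0.5%) added for 24 h, then washed out and cells cultured a further 3 days in fresh medium. XTT with phenazine methosulfate added for 2.5 h, OD450 read. Viability computed relative to untreated and cell-free blanks; EC50 taken from dose–response curve.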

| SMILES | EC50 |
| --- | --- |
| COc1ccc(OC)c(C(=O)c2oc3cc(-c4ccccc4)cc(O)c3c2C)c1 | 0.09 µg/mL (≈ 0.232 µM) |
| COc1ccc(C(=O)c2oc3cc(-c4ccccc4)cc(O)c3c2C)cc1 | 0.28 µg/mL (≈ 0.781 µM) |
| CCOC(=O)c1oc2cc(-c3ccccc3)cc(O)c2c1C | 0.04 µg/mL (≈ 0.135 µM) |
| Cc1c(C(=O)C(C)(C)C)oc2cc(-c3ccccc3)cc(O)c12 | 0.41 µg/mL (≈ 1.33 µM) |
| CC(=O)c1oc2cc(-c3ccccc3)cc(O)c2c1C | 0.08 µg/mL (≈ 0.3 µM) |
| Cc1c(C(=O)c2ccccc2)oc2cc(-c3ccccc3)cc(O)c12 | 0.6 µg/mL (≈ 1.83 µM) |
| Cc1c(C(=O)c2nccs2)oc2cc(-c3ccccc3)cc(O)c12 | 0.4 µg/mL (≈ 1.19 µM) |
| COCc1ccccc1C(=O)c1oc2cc(-c3ccccc3)cc(O)c2c1C | 0.1 µg/mL (≈ 0.269 µM) |
| COc1ccc(CCOC(=O)c2oc3cc(-c4ccccc4)cc(O)c3c2C)cc1 | 0.02 µg/mL (≈ 0.0497 µM) |
| COc1ccc(CCOC(=O)c2oc3cc(-c4ccccc4)cc(O)c3c2C)cc1OC | 0.021 µg/mL (≈ 0.0486 µM) |
| COc1ccc(C(=O)c2oc3cc(-c4ccccc4)cc(O)c3c2C)c(C(F)(F)F)c1 | 0.4 µg/mL (≈ 0.938 µM) |
| Cc1c(C(=O)c2ccc(Oc3ccccc3)cc2)oc2cc(-c3ccccc3)cc(O)c12 | > 4 µg/mL |
| CCCC(=O)c1oc2cc(-c3ccccc3)cc(O)c2c1C | 0.59 µg/mL (≈ 2 µM) |
| Cc1c(C(=O)c2cccs2)oc2cc(-c3ccccc3)cc(O)c12 | 2 µg/mL (≈ 5.98 µM) |
| Cc1c(C(=O)c2cccc(OC(C)C)c2)oc2cc(-c3ccccc3)cc(O)c12 | 0.35 µg/mL (≈ 0.906 µM) |
| Cc1c(C(=O)c2cccc(C(F)(F)F)c2)oc2cc(-c3ccccc3)cc(O)c12 | > 4 µg/mL |
| Cc1c(C(=O)c2ccccc2-c2ccccc2)oc2cc(-c3ccccc3)cc(O)c12 | 0.1 µg/mL (≈ 0.247 µM) |
| COc1ccc(C(=O)c2oc3cc(-c4ccccc4)cc(O)c3c2C)cc1OC | 0.45 µg/mL (≈ 1.16 µM) |
| Cc1c(C(=O)c2ccc(F)c(F)c2)oc2cc(-c3ccccc3)cc(O)c12 | 0.4 µg/mL (≈ 1.1 µM) |
| Cc1c(C(=O)C2CCCCC2)oc2cc(-c3ccccc3)cc(O)c12 | 0.45 µg/mL (≈ 1.35 µM) |

| SMILES | EC50 |
| --- | --- |
| Cc1c(C(=O)c2cccc(CN(C)C)c2)oc2cc(-c3ccccc3)cc(O)c12 | 0.09 µg/mL (≈ 0.233 µM) |
| Cc1c(C(=O)Cc2ccccc2)oc2cc(-c3ccccc3)cc(O)c12 | > 4 µg/mL |
| Cc1ncsc1CCOC(=O)c1oc2cc(-c3ccccc3)cc(O)c2c1C | 0.055 µg/mL (≈ 0.14 µM) |
| Cc1c(C(=O)c2ccc(CN(C)C)cc2)oc2cc(-c3ccccc3)cc(O)c12 | > 4 µg/mL |
| Cc1c(C(=O)c2ccc(N(C)C)cc2)oc2cc(-c3ccccc3)cc(O)c12 | > 4 µg/mL |
| CCCCC(=O)c1oc2cc(-c3ccccc3)cc(O)c2c1C | 2 µg/mL (≈ 6.49 µM) |
| COc1cc(C(F)(F)F)ccc1C(=O)c1oc2cc(-c3ccccc3)cc(O)c2c1C | 0.26 µg/mL (≈ 0.61 µM) |
| COc1ccc(C(=O)c2oc3cc(-c4ccccc4)cc(O)c3c2C)c(OC)c1 | 0.04 µg/mL (≈ 0.103 µM) |
| Cc1c(C(=O)c2cnc3ccccc3c2)oc2cc(-c3ccccc3)cc(O)c12 | > 4 µg/mL |
| Cc1c(C(=O)CCc2ccccc2)oc2cc(-c3ccccc3)cc(O)c12 | > 4 µg/mL |
| CCc1ccc(C(=O)c2oc3cc(-c4ccccc4)cc(O)c3c2C)cc1 | > 4 µg/mL |
| Cc1c(C(=O)O)oc2cc(-c3ccccc3)cc(O)c12 | > 4 µg/mL |
| Cc1c(C(=O)OC(C)C)oc2cc(-c3ccccc3)cc(O)c12 | 0.06 µg/mL (≈ 0.193 µM) |
| Cc1c(C(=O)c2cncnc2)oc2cc(-c3ccccc3)cc(O)c12 | 0.7 µg/mL (≈ 2.12 µM) |
| Cc1c(C(=O)C(C)C)oc2cc(-c3ccccc3)cc(O)c12 | 0.41 µg/mL (≈ 1.39 µM) |
| Cc1c(C(=O)NCCc2ccccn2)oc2cc(-c3ccccc3)cc(O)c12 | 1.5 µg/mL (≈ 4.03 µM) |
| Cc1c(C(=O)c2ccccn2)oc2cc(-c3ccccc3)cc(O)c12 | 0.6 µg/mL (≈ 1.82 µM) |
| COc1ccccc1C(=O)c1oc2cc(-c3ccccc3)cc(O)c2c1C | 0.09 µg/mL (≈ 0.251 µM) |
| CCC(=O)c1oc2cc(-c3ccccc3)cc(O)c2c1C | 0.27 µg/mL (≈ 0.963 µM) |
